Assays:
[1] = Cytotoxicity against human HaCaT cells assessed as cell viability at 10 ug/ml after 72 hrs by MTT assay (reference value: 100%); assay type: cell-based; conditions: read-out: Activity
Summary of the method: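 Cells were grown in DMEM with 10% heat-inactivated FBS and penicillin-streptomycin, seeded at 2×10^3/well (HepG2, HaCat) or 1×10^3/well (Vero), then left 24 h. Compound was applied at 10 µg/mL final (2% DMSO) for 72 h at 37 °C, 5% CO2. MTT 1 mg/mL was added for 3 h, formazan dissolved in DMSO, and A595 read. Viability is expressed relative to 2% DMSO wells; mean ± SEM, triplicates, three independent experiments.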

[2] = Stability of the compound in PBS containing 10% DMSO at 37 degC measured after 9 hrs by HPLC analysis; assay type: physicochemical; conditions: for remaining at 9 h: PBS containing 10% DMSO, read-out: Stability
[3] = Stability of the compound in PBS containing 10% DMSO at 25 degC measured after 24 hrs by HPLC analysis; assay type: physicochemical; conditions: buffer
[4] = Selectivity index, ratio of cytotoxic concentration for human HepG2 cells by MTT assay to MIC for Mycobacterium tuberculosis H37Rv ATCC 27294; assay type: toxicity; conditions: read-out: Selectivity Index
[5] = Cytotoxicity against human HaCaT cells assessed as cell viability at 10 ug/ml after 72 hrs by neutral red uptake assay (reference value: 100%); assay type: cell-based; conditions: read-out: Activity
Summary of the method: (§1)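 Seeding was 2×10^3/well for HepG2 and HaCat and 1×10^3/well for Vero. After 24 h, cells received 10 µg/mL final (2% DMSO) for 72 h at 37 °C, 5% CO2. They were washed with PBS, given neutral red 25 µg/mL in serum-free medium for 3 h, washed, and extracted 30 min with acetic acid/EtOH/water 1:50:49. A540 was read. Viability is relative to 2% DMSO controls; mean ± SEM, three experiments in triplicate.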

[6] = Cytotoxicity against human HepG2 cells assessed as cell viability at 10 ug/ml after 72 hrs by neutral red uptake assay (reference value: 100%); assay type: cell-based; conditions: read-out: Activity; summary of the method: as §1
[7] = Selectivity index, ratio of cytotoxic concentration for human HepG2 cells by neutral red uptake assay to MIC for Mycobacterium tuberculosis H37Rv ATCC 27294; assay type: toxicity; conditions: read-out: Selectivity Index
[8] = Stability of the compound in PBS containing 10% DMSO at 25 degC measured after 9 hrs by HPLC analysis; assay type: physicochemical; conditions: buffer
Danio rerio [9] = species: Danio rerio; assay: Cardiotoxicity in Zebrafish AB embryos assessed as heart beat rate at 15 uM measured at 2 days post fertilization by stereomicroscopic method (reference value: 128.7 to 146.3 bpm); assay type: organism-based; conditions: in vivo, 48 h
Danio rerio [10] = species: Danio rerio; assay: Cardiotoxicity in Zebrafish AB embryos assessed as heart beat rate at 20 uM measured at 5 days post fertilization by stereomicroscopic method (reference value: 148.1 to 158.2 bpm); assay type: organism-based; conditions: in vivo, 120 h
[11] = Stability of the compound in PBS containing 10% DMSO at 37 degC measured after 12 hrs by HPLC analysis; assay type: physicochemical; conditions: read-out: Stability
Danio rerio [12] = species: Danio rerio; assay: Toxicity in Zebrafish AB embryos assessed as morphological alteration by measuring effect on body length of larvae at 20 uM measured at 2 to 5 days post fertilization by stereomicroscopic method; assay type: organism-based; conditions: in vivo
Summary of the method: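 AB embryos are treated from 2 hpf to 5 dpf at 3.0, 15.0 and 20.0 µM in fish water with 1% DMSO, at 28 °C. Controls are fish water and 1% DMSO. Larvae are photographed under a stereomicroscope (3×) at 2 and 5 dpf, n = 30. Body length (µm), ocular distance (µm) and eye surface area (µm²) are measured from the images.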

O=C(CSc1nc2ccccc2c(=O)[nH]1)NC1CCCCC1
viability at 72 h, 10 ug/ml [1]: 100% | Stability ([2]; buffer, 9 h): 123% | Stability [3]: 109% | selectivity ratio [4]: ≤ 32 | viability at 72 h, 10 ug/ml [5]: 97% | viability at 72 h, 10 ug/ml [6]: 95% | selectivity ratio [7]: ≤ 32 | Stability [8]: 118% | Activity (Danio rerio [9]): 155 bpm | Activity (Danio rerio [10]): 158.4 bpm | remaining at 12 h [11]: 120%

CC1CCC(NC(=O)CSc2nc3ccccc3c(=O)[nH]2)CC1 (stereo not drawn)
viability at 72 h, 10 ug/ml [1]: 95% | remaining at 9 h [2]: 69% | Stability [3]: 111% | selectivity ratio [4]: ≤ 32 | viability at 72 h, 10 ug/ml [5]: 94% | viability at 72 h, 10 ug/ml [6]: 96% | selectivity ratio [7]: ≤ 32 | Stability [8]: 99% | Activity (Danio rerio [9]): 127.2 bpm | Activity (Danio rerio [10]): 152.2 bpm | remaining at 12 h [11]: 70%

CC1CCCCC1NC(=O)CSc1nc2ccccc2c(=O)[nH]1 (stereo not drawn)
viability at 72 h, 10 ug/ml [1]: 100% | remaining at 9 h [2]: 71% | Stability [3]: 138% | selectivity ratio [4]: ≤ 32 | viability at 72 h, 10 ug/ml [5]: 99% | viability at 72 h, 10 ug/ml [6]: 101% | selectivity ratio [7]: ≤ 32 | Stability [8]: 127% | Activity (Danio rerio [9]): 151.7 bpm | Activity (Danio rerio [10]): 160.6 bpm | remaining at 12 h [11]: 70%

C[C@H]1CC[C@H](NC(=O)CSc2nc3ccccc3c(=O)[nH]2)CC1
viability at 72 h, 10 ug/ml [1]: 97% | remaining at 9 h [2]: 77% | Stability [3]: 26% | Activity (Danio rerio [12]): Toxic | selectivity ratio [4]: ≤ 32 | viability at 72 h, 10 ug/ml [5]: 97% | viability at 72 h, 10 ug/ml [6]: 97% | selectivity ratio [7]: ≤ 32 | Stability [8]: 64% | Activity (Danio rerio [9]): 134 bpm | Activity (Danio rerio [10]): 153.8 bpm | remaining at 12 h [11]: 70%

O=C(CSc1nc2ccccc2c(=O)[nH]1)NC1CCCCCC1
viability at 72 h, 10 ug/ml [1]: 100% | remaining at 9 h [2]: 68% | Stability [3]: 122% | selectivity ratio [4]: ≤ 32 | viability at 72 h, 10 ug/ml [5]: 88% | viability at 72 h, 10 ug/ml [6]: 105% | selectivity ratio [7]: ≤ 32 | Stability [8]: 91% | Activity (Danio rerio [9]): 136.5 bpm | Activity (Danio rerio [10]): 153.8 bpm | remaining at 12 h [11]: 81%

CC1CCCC(NC(=O)CSc2nc3ccccc3c(=O)[nH]2)C1 (stereo not drawn)
viability at 72 h, 10 ug/ml [1]: 94% | remaining at 9 h [2]: 97% | Stability [3]: 100% | selectivity ratio [4]: ≤ 32 | viability at 72 h, 10 ug/ml [5]: 88% | viability at 72 h, 10 ug/ml [6]: 95% | selectivity ratio [7]: ≤ 32 | Stability [8]: 100% | Activity (Danio rerio [9]): 151.7 bpm | Activity (Danio rerio [10]): 160.9 bpm | remaining at 12 h [11]: 100%

O=C(CSc1nc2ccccc2c(=O)[nH]1)NCC1CCCCC1
viability at 72 h, 10 ug/ml [1]: 98% | remaining at 9 h [2]: 112% | Stability [3]: 114% | selectivity ratio [4]: ≤ 32 | viability at 72 h, 10 ug/ml [5]: 88% | viability at 72 h, 10 ug/ml [6]: 97% | selectivity ratio [7]: ≤ 32 | Stability [8]: 116% | Activity (Danio rerio [9]): 143.2 bpm | Activity (Danio rerio [10]): 152.5 bpm | remaining at 12 h [11]: 111%

From ChEMBL document CHEMBL4152290, “1H-Benzo[d]imidazoles and 3,4-dihydroquinazolin-4-ones: Design, synthesis and antitubercular activity” (Eur J Med Chem, 2018)
